# Screening results from PubChem BioAssay.
# In the library only some 1.6% were active in any assay of this set; here they are far more common.
# C8 TRAIL sens: sensitizes caspase-8 expressing cells to TRAIL; NB7+C8 cells + TRAIL, ATPlite viability luminescence; inhibition (viability loss, TRAIL sensitization), % at 10 µM; 360,000 compounds, 1% hits;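 active means compounds causing at least 50% loss of cell viability in the single-dose screen, relative to plate controls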
# FLuc inh counter: counter-screen for luciferase assay inhibitors: firefly luciferase inhibition; ATPLite firefly luciferase biochemical luminescence, 10 min; inhibition, % at 10 µM; 200,000 compounds, 1.5% hits;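 active means inhibition above about 50% when tested at 10 µM, limit read from the data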
# Target sequence (P08659 whole entry, looked up): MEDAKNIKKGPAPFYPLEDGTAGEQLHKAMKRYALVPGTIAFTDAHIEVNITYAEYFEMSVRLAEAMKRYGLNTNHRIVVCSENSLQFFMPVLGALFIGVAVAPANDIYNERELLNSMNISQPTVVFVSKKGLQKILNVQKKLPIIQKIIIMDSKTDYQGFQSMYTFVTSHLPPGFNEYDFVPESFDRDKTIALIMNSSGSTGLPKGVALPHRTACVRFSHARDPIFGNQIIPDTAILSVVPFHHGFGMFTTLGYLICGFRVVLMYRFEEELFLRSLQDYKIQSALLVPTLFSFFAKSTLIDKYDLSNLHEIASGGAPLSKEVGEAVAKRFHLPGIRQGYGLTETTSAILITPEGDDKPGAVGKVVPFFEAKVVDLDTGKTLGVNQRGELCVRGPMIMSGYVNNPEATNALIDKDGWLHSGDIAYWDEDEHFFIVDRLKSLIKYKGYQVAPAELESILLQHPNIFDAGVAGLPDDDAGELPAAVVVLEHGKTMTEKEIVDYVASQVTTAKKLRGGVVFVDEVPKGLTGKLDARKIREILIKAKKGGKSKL
# PPC-1+TRAIL kill: kills PPC-1 cancer cells in the presence of TRAIL; PPC-1 cells + TRAIL, ATPLite viability luminescence; cell killing (% activity), % at 4 µM or 5 µM; 220,000 compounds, 0.41% hits; AID 1443;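 active means cell killing above 50% in the first pass at 4 µM, then a duplicate retest at 5 µM averaging 50% or more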;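 further: plate controls were cells with TRAIL plus DMSO for no effect and medium-only wells lacking cells for full effect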
# FLuc stim CS: firefly luciferase counter-screen for stimulation assays; ATPlite luciferase biochemical, luminescence, 10 min; 0 = ATP-free wells, 1 = DMSO control; AID 1027; P08659; 200,000 tested, under 10 active; activation factor at 10 µM;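 active means luciferase activation factor, scaled between plate controls, of at least 2 with compound at 10 µM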
#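 System: Luciferase/luciferin detection reagent, cell-free biochemical luciferase assay | Medium: PBS buffer for ATP | Dosing: Test compounds dosed from 2 mM stocks in 100% DMSO | Timing: 10 min at ambient temperature | Signal: Luminescence measurement of luciferase light output | Evaluation: Luciferase activation, seen as luminescence increase over controls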
# Starred values were filed as active, the others as inactive; nt = no result given.
SMILES,C8 TRAIL sens,FLuc inh counter,PPC-1+TRAIL kill,FLuc stim CS
COc1ccccc1/C=C/C(=O)Nc1ccc2c(c1)OCCO2,75*,85*,56*,0.2
O=C(Nc1cccc(S(=O)(=O)NC2=NCCC2)c1)c1cn(-c2ccccc2)nc1-c1ccc(F)cc1,41,nt,nt,nt
CCC(C)C(=O)N1CCc2cc(-c3csc(N)n3)ccc21 (configuration not stated),27,67*,10,0.3
COc1ccccc1NC(=O)c1c(C)nc2ccccc2c1C(=O)O,14,nt,4,nt
Cc1ccc(C(=O)Nc2ccc3nc(C)sc3c2)s1,16,25,29,0.7
Cn1ncc(Cl)c(Oc2ccc(Cl)cc2)c1=O,6,-7,8,1.1
Oc1ccc(/C=N/Nc2ncc(Br)cn2)c(O)c1,51*,18,18,0.8
CC1CCc2nc(NC(=O)Cc3cccs3)sc2C1 (configuration not stated),26,17,-12,0.8
CCCc1c(C(=O)N/N=C/C=C/c2ccccc2)nnn1-c1nonc1N,55*,nt,nt,nt
Clc1nc(-c2ccccn2)nc2scc(-c3ccccc3)c12,46,97*,72*,0
Cc1ccoc1C(=O)Nc1ccc2ccccc2c1,54*,nt,nt,nt
Cc1cccnc1Nc1nc(-c2ccccn2)cs1,49*,44,0,0.6
NNc1nc(-c2ccccc2Cl)nc2sc3c(c12)CCCC3,49,82*,11,0.2
O=C1c2ccccc2C(c2nnnn2Cc2ccccc2)N1Cc1ccco1 (configuration not stated),-2,nt,nt,nt
COc1cc2c(cc1OC)[C@@H](NC(=O)COc1ccccc1)[C@H](OCc1ccccc1)C2,-4,nt,nt,nt
CN(C)c1ccc(C(=O)Nc2ccc(S(=O)(=O)Nc3nccs3)cc2)cc1,5,nt,nt,nt
Nc1nn(-c2ccccc2)c(N)c1N=Nc1ccc2c(c1)OCO2,20,51*,12,0.5
Cc1ccc2nc(-c3ccc(NS(=O)(=O)c4ccc(F)c(F)c4)cc3)sc2c1,31,55*,20,0.5
Fc1ccc2nc(Nc3nc4cc5c(cc4s3)OCO5)sc2c1,15,5,11,1
COc1cc(NC(=O)Cn2cnc(C(=O)Nc3ccc(C)c(C)c3)n2)cc(OC)c1OC,0,nt,nt,nt
CC(C)C(=O)Nc1ccc2nn(-c3ccccc3)nc2c1,54*,69*,45,0.3
NNc1nc(-c2ccccc2Cl)nc2ccccc12,0,nt,nt,nt
CC1CCN(CCNC(=O)c2ccc3c(=O)n(Cc4ccc(Cl)cc4)c(=S)[nH]c3c2)CC1,69*,nt,nt,nt
Oc1cccc(-c2nc3ccccc3s2)c1,48,71*,-15,0.3
N#Cc1cccnc1N1CCN(C(=O)c2cccc3c2C(=O)c2ccc(Cl)cc2S3(=O)=O)CC1,78*,nt,nt,nt
SMILES,C8 TRAIL sens,FLuc inh counter,PPC-1+TRAIL kill,FLuc stim CS
Cc1nn(-c2ccccc2)c(C)c1/C=N/Nc1nc2ccccc2[nH]1,43,80*,29,0.2
COc1ccc(CN(C)C(=O)c2cccc(NC(=O)CC3SC(N4CCCCC4)=NC3=O)c2)c(OC)c1 (configuration not stated),38,nt,nt,nt
O=S1(=O)N[C@@H](Cc2ccccc2)COc2cc(N3CC[C@H](O)C3)ccc21,1,nt,nt,nt
CC1CCN(S(=O)(=O)c2ccc3c(c2)C(=NO)c2cc(S(=O)(=O)N4CCC(C)CC4)ccc2-3)CC1,95*,-2,97*,1
C#CCOCCOCCOCCNc1nc(N2CCN(C(=O)CCCCCCCCCCNC(=O)[C@H](CCCCN)n3cc(CCO)nn3)CC2)nc(N2CCN(C(=O)CCCCCCCCCCNC(=O)[C@H](CCCN=C(N)N)n3cc(C[C@@H](C)CC)nn3)CC2)n1,0,nt,nt,nt
Brc1csc(/C=N/Nc2nc3ccccc3s2)c1,35,54*,29,0.5
Nc1nc2ccc(N3CCOCC3)cc2s1,48,66*,18,0.3
Cc1cc(O)c2c(c1O)C(=O)[C@]13C(=C2O)C(=O)[C@@H]2[C@@H](O)[C@H]1[C@@H]1[C@H](O)[C@H]3C(=O)C3=C(O)c4c(O)cc(C)c(O)c4C(=O)[C@]312,48*,nt,nt,nt
c1ccc(OCCSc2nnc3sc4ccccc4n23)cc1,37,80*,40,0.2
CCCc1ccc(-c2cc(C(=O)NCCc3ccc(S(N)(=O)=O)cc3)c3ccccc3n2)cc1,58*,64*,38,0.4
O=S1(=O)C=C(Sc2nnc(-c3ccccc3)o2)c2ccccc21,73*,2,21,1
O=C(Oc1c(CN2CCOCC2)cc(Cl)c2cccnc12)c1cccs1,52*,1,25,1
COc1cccc(CNc2ccc(Br)cn2)c1O,26,62*,29,0.4
O=C(O)c1ccc(/C=N/NC(=O)c2ccc3c(c2)OCCO3)cc1,14,nt,nt,nt
O=C(N=Nc1ccc(NOC(=O)c2ccccc2Br)cc1)c1ccccc1O,nt,61*,48,0.4
C/C(=N\NC(=O)c1ccc2c(c1)OCO2)c1ccco1,52*,82*,37,0.2
O=C(Nc1ccccc1)c1cc(C2COCCN2C(=O)CCCc2ccccc2)on1 (configuration not stated),-11,nt,nt,nt
c1cncc(Nc2nc(-c3cccnc3)cs2)c1,-3,-1,7,1
CCC(=O)Nc1cccc(C(=O)OCC(=O)c2ccccc2Cl)c1,-5,31,-3,0.7
Cc1cc(N=NC(=O)c2ccccc2O)c2ccccc2c1O,14,49,-7,0.5
Cc1ccc2[nH]c(O)c(N=Nc3nc4ccccc4s3)c2c1,-5,nt,10,nt
CCc1ccc(-c2cn3nc(C)c(C)nc3n2)cc1,56*,84*,nt,0.2
Cc1ccsc1/C=C/c1ccc2ccccc2n1,56*,39,27,0.6
Clc1ccc(OCc2nn3c(C4CCCCC4)nnc3s2)cc1,57*,-7,7,1.1
CCC1NC(=O)c2cccnc2-n2c1nc1ccc(OC)cc1c2=O (configuration not stated),-6,nt,nt,nt
SMILES,C8 TRAIL sens,FLuc inh counter,PPC-1+TRAIL kill,FLuc stim CS
Cc1ccc(-c2nn(-c3ccccc3)cc2CC(=S)N2CCOCC2)cc1,-4,nt,nt,nt
O=C(C1=C[C@@H](c2ccc(Br)cc2)C[C@@H](OCCCCO)O1)N1CCN(Cc2ccccc2)CC1,16,-4,9,1
COc1ccc(Nc2cccccc2=O)cc1,0,4,7,1
CC(C)[C@@H]1Cc2[nH][nH]c(=O)c2[C@H](C(C)C)O1,2,nt,nt,nt
Cc1ccc(-c2noc(CNC(=O)COc3ccccc3C)n2)cc1,-11,nt,nt,nt
O=C(/C=C/c1ccc(Cl)cc1Cl)N1CCc2ccccc21,61*,63*,38,0.4
O=C1/C(=C\c2ccc3ccccc3c2)CCCc2ccccc21,19,52*,20,0.5
COC(=O)CCN1CCC2CC1c1cc(N3CCCCC3)ccc12 (configuration not stated),-11,nt,nt,nt
Cc1cc(C)c(C(=O)COC(=O)c2cc([N+](=O)[O-])ccc2NCCO)cc1C,-6,0,9,1
CC(C)c1ccc(Nc2nc(CC(=O)O)cs2)cc1,25,71*,-2,0.3
C/C(=N\Nc1nc2ccccc2[nH]1)c1ccccn1,58*,nt,nt,nt
CC(=O)N1CCN(C2=Nc3cccc4cccc2c34)CC1,9,-2,44,1
